Measurements: ChEMBL document CHEMBL1124451, “[(1H-imidazol-1-yl)methyl]- and [(3-pyridinyl)methyl]pyrroles as thromboxane synthetase inhibitors” (J Med Chem, 1989)

Key:
Homo sapiens [1] = species: Homo sapiens; assay: Relative potency to inhibit ADP-induced aggregation of human platelet rich plasma compared to that of dazoxiben, in vitro using pig aortal microsomes.; format: functional; details: Aorta
Homo sapiens [2] = species: Homo sapiens; assay: In vitro inhibition of ADP-induced aggregation of human platelet rich plasma in the presence of pig aortal microsomes.; format: functional; details: Aorta
How it was run: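 Human citrated blood (0.38% citrate final), PRP by centrifugation at 200g, room temperature. Drug added to 1.0 mL PRP, 2 min at 37 °C with stirring (500 rpm), then pig aortal microsomes 3 min; microsome amount set by the dazoxiben standard. Aggregation induced by 5 μM ADP (final), read turbidimetrically.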

Rattus norvegicus [3] = assay: Concentration of thromboxane in urine of rats with 5/6 nephrectomy; when treated with compound at 68 mg/kg per day (n=4); format: functional, organism-based
How it was run: (§1)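 Male Munich Wistar rats, 200-270 g, 5/6 renal ablation (right nephrectomy plus ligation of arterial branches to two-thirds of left kidney) under 50 mg/kg brevital ip. Drug given in drinking water from 1 week post-surgery: 500 mg/L (68 mg/kg/day), 1500 mg/L (205 mg/kg/day), or 3000 mg/L (410 mg/kg/day) after 9 weeks. TXB2 measured by radioimmunoassay in urine (8-11 weeks) and serum (10-13 weeks); controls received water.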

Rattus norvegicus [4] = assay: Concentration of thromboxane in urine of rats with 5/6 nephrectomy; when treated with compound at 205 mg/kg per day (n=5); format: functional, organism-based; how it was run: as §1
[5] = biological target: T1, Thromboxane-A synthase (Homo sapiens) (UniProt P24557); assay: Relative potency of thromboxane A2 synthetase as reduced ADP-induced aggregation of human platelet rich plasma compared to dazoxiben; format: functional, cell-free
T1 sequence (whole entry): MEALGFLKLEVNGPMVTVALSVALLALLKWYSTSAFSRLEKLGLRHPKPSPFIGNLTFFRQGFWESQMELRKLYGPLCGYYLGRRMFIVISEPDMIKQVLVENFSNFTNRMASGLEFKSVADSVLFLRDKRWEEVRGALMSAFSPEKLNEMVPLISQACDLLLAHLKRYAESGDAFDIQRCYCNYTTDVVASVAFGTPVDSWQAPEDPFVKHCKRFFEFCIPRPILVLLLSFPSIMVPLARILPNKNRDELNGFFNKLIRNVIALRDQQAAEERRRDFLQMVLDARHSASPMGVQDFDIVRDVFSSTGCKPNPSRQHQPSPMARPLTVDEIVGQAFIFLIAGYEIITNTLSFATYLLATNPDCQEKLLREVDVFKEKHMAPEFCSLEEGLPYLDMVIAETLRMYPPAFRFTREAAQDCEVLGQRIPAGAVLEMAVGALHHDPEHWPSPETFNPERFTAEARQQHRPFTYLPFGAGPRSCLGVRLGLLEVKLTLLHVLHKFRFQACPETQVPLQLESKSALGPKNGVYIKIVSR

Mus musculus [6] = assay: Activity at 10 mg/kg given perorally against mortality in a pulmonary thromboembolism model in mice (10 animals) at 1 hr; format: functional; details: route oral
How it was run: (§2)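 Male Swiss-Webster mice (22-26 g), 10 per group (one group of 9); test material given po in 0.2 mL CMC at -1, -3, -5 or -18 h before challenge. At hour 0, collagen extract plus epinephrine hydrochloride given iv via tail vein in 0.9% saline. The collagen amount was titrated per lot to 90-100% mortality in vehicle controls. Readout: % surviving at 24 h.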

Mus musculus [7] = assay: Effect of TXA2 Synthetase inhibition (topically) upon inflammation in 12-O-tetradecanoylphorbol acetate induced ear edema in mice; format: functional
Rattus norvegicus [8] = assay: Percent inhibition of thromboxane from control in urine of rats with 5/6 nephrectomy at 205 mg/kg per day; format: functional; how it was run: as §1
Mus musculus [9] = assay: Activity at 10 mg/kg given perorally against mortality in a pulmonary thromboembolism model in mice (10 animals) at -3h following oral administration; format: functional; how it was run: as §2
Rattus norvegicus [10] = assay: Total glomeruli with lesions was determined […], in kidneys of rats after dosing at 68 mg/kg per day for 9 weeks following by dosing with 410 mg/kg/day for 4 weeks; format: functional, Kidney
How it was run: (§3)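 5/6 renal ablated male Munich Wistar rats received drug in drinking water: 205 mg/kg/day, or 68 mg/kg/day for 9 weeks then 410 mg/kg/day for 4 weeks; controls received water. Kidneys perfused with fixative at end of week 10 (205 group) or week 13. Glomeruli with lesions counted (mesangial proliferation, tubular hyaline casts, cortical interstitial inflammation, hydronephrosis); mean ± SEM.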

Rattus norvegicus [11] = assay: Concentration of thromboxane in serum of rats with 5/6 nephrectomy; when treated with compound at 410 mg/kg per day (n=4); format: functional, organism-based; how it was run: as §1
Rattus norvegicus [12] = assay: Percent inhibition of thromboxane from control in urine of rats with 5/6 nephrectomy at 410 mg/kg per day; format: functional; how it was run: as §1
Mus musculus [13] = assay: Activity at 10 mg/kg given perorally against mortality in a pulmonary thromboembolism model in mice (10 animals) at -5h following oral administration; format: functional; how it was run: as §2
Mus musculus [14] = assay: Effect of TXA2 Synthetase inhibition (topically) upon inflammation in arachidonic acid induced ear edema in mice; format: functional
How it was run: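 Arachidonic acid-induced ear edema in mice; test material applied topically at 2 mg/mouse.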

Rattus norvegicus [15] = assay: Concentration of thromboxane in serum of rats with 5/6 nephrectomy; when treated with compound at 205 mg/kg per day (n=4); format: functional, organism-based; how it was run: as §1
Rattus norvegicus [16] = species: Rattus norvegicus; assay: Effect of TXA2 Synthetase inhibition (perorally) upon inflammation in rat adjuvant-induced arthritis model; format: functional
Rattus norvegicus [17] = assay: Percent inhibition of thromboxane from control in serum of rats with 5/6 nephrectomy at 205 mg/kg per day; format: functional; how it was run: as §1
Mus musculus [18] = assay: Activity at 10 mg/kg given perorally against mortality in a pulmonary thromboembolism model in mice (10 animals) at -18h following oral administration; format: functional; how it was run: as §2
Mus musculus [19] = assay: Effect of TXA2 Synthetase inhibition (perorally) upon inflammation in oxazolone induced delayed hypersensitivity ear edema in mice; format: functional
How it was run: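 Oxazolone-induced delayed hypersensitivity ear edema in mice; test material dosed orally at 25 mg/kg.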

Mus musculus [20] = assay: Activity at 12.5 mg/kg given intravenously against mortality in a pulmonary thromboembolism model in mice (10 animals) at 3 hr; format: functional; details: route intravenous
How it was run: (§4)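 Male Swiss-Webster mice (22-26 g); test material given iv in 0.2 mL CMC before challenge (mostly at -3 h, one group at -1 h). At hour 0, collagen extract plus epinephrine hydrochloride given iv in 0.2 mL 0.9% saline via tail vein. The collagen amount was set per lot as the minimum giving 90-100% mortality in CMC-vehicle controls. Readout: % surviving at 24 h.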

Mus musculus [21] = assay: Activity at 6.25 mg/kg given intravenously against mortality in a pulmonary thromboembolism model in mice (10 animals) at 3 hr; format: functional; details: route intravenous; how it was run: as §4
Mus musculus [22] = species: Mus musculus; assay: Effect of TXA2 Synthetase inhibition (perorally) upon inflammation in phenoylquinone-induced writhing in mice; format: functional
Mus musculus [23] = assay: Activity at 25 mg/kg given intravenously against mortality in a pulmonary thromboembolism model in mice (10 animals) at 3 hr; format: functional; details: route intravenous; how it was run: as §4
Mus musculus [24] = assay: Activity at 10 mg/kg given perorally against mortality in a pulmonary thromboembolism model in mice (10 animals) at -1h following oral administration; format: functional; how it was run: as §2
Rattus norvegicus [25] = assay: Percent inhibition of thromboxane from control in serum of rats with 5/6 nephrectomy at 410 mg/kg per day; format: functional; how it was run: as §1
Rattus norvegicus [26] = assay: Percent inhibition of thromboxane from control in urine of rats with 5/6 nephrectomy at 68 mg/kg per day; format: functional; how it was run: as §1
Rattus norvegicus [27] = assay: Effect of TXA2 Synthetase inhibition (perorally) upon inflammation in carrageenan induced rat paw edema in rats
Rattus norvegicus [28] = assay: Concentration of thromboxane in urine of rats with 5/6 nephrectomy; when treated with compound at 410 mg/kg per day (n=4); format: functional, organism-based; how it was run: as §1
Rattus norvegicus [29] = assay: Total glomeruli with lesions was determined […], in kidneys of rats after dosing with compound at 205 mg/kg per day; format: functional, Kidney; how it was run: as §3
Mus musculus [30] = assay: Activity at 10 mg/kg given intravenously against mortality in a pulmonary thromboembolism model in mice (10 animals) at -3h; format: functional; details: route intravenous; how it was run: as §4
Mus musculus [31] = assay: Activity at 20 mg/kg given intravenously against mortality in a pulmonary thromboembolism model in mice (10 animals) at -3h; format: functional; details: route intravenous; how it was run: as §4

`CCOC(=O)/C(C)=C\c1ccc(Cc2cccnc2)n1C(C)C` showed a Relative potency (Homo sapiens [1]) of 0.06 and an IC50 (Homo sapiens [2]) of 32 µM.
In the case of `CCOC(=O)/C(C)=C\c1cc(Cc2cccnc2)n(C(C)(C)C)c1`, the Relative potency (Homo sapiens [1]) is reported as 0.59 and the IC50 (Homo sapiens [2]) is reported as 3.2 µM.
For `CCOC(=O)/C(C)=C/c1cc(Cn2ccnc2)n(C)c1`, the Relative potency (Homo sapiens [1]) was 1.1 and the IC50 (Homo sapiens [2]) was 1.8 µM.
For `C/C(=C/c1ccc(Cn2ccnc2)n1C)C(=O)O`, the Concentration (Rattus norvegicus [3]) was 42 ng/day, the Concentration (Rattus norvegicus [4]) was 45 ng/day and the Relative potency [5] was 2.2. For the same molecule, the survival at 10 mg/kg (Mus musculus [6]) was 50%, the Dose (Mus musculus [7]) was 0.5 mg mouse-1 and the inhibition in vivo at 205 mg/kg/day (Rattus norvegicus [8]) was 77.4%. For the same molecule, the survival at 10 mg/kg (Mus musculus [9]) was 40%, the Total glomeruli (Rattus norvegicus [10]) was 8 and the Concentration (Rattus norvegicus [11]) was 36 ng/day. For the same molecule, the inhibition in vivo at 410 mg/kg/day (Rattus norvegicus [12]) was 70.4%, the survival at 10 mg/kg (Mus musculus [13]) was 30% and the Dose (Mus musculus [14]) was 2 mg mouse-1. The Concentration (Rattus norvegicus [15]) was 10 ng/day, the Dose (Rattus norvegicus [16]) was 4.25 mg rat-1 and the inhibition in vivo at 205 mg/kg/day (Rattus norvegicus [17]) was 98%. The survival at 10 mg/kg (Mus musculus [18]) was 10%, the Dose (Mus musculus [19]) was 25 mg/kg and the survival at 12.5 mg/kg (Mus musculus [20]) was 70%. For the same molecule, the survival at 6.25 mg/kg (Mus musculus [21]) was 70%, the Dose (Mus musculus [22]) was 3 mg mouse-1 and the survival at 25 mg/kg (Mus musculus [23]) was 90%. The survival at 10 mg/kg (Mus musculus [24]) was 40%, the inhibition in vivo at 410 mg/kg/day (Rattus norvegicus [25]) was 92.8% and the inhibition in vivo at 68 mg/kg/day (Rattus norvegicus [26]) was 78.9%. It also gave a Dose (Rattus norvegicus [27]) of 10 mg rat-1, a Concentration (Rattus norvegicus [28]) of 59 ng/day and a Total glomeruli (Rattus norvegicus [29]) of 13.
Work on `C/C(=C/c1ccc(Cc2cccnc2)n1CC(C)(C)C)C(=O)O` yielded a Relative potency [5] of 0.24.
`C/C(=C\c1ccc(Cn2ccnc2)[nH]1)C(=O)OCc1ccccc1` showed a Relative potency (Homo sapiens [1]) of 0.11 and an IC50 (Homo sapiens [2]) of 20 µM.
For `CCn1c(/C=C(/C)C(=O)O)ccc1Cc1cccnc1`, the Relative potency [5] was 45, the survival at 10 mg/kg (Mus musculus [30]) was 10% and the survival at 20 mg/kg (Mus musculus [31]) was 10%.
